pEC50: −log10 of the molar value.

In ChEMBL document CHEMBL1133516, “Biarylpropylsulfonamides as novel, potent potentiators of 2-amino-3- (5-methyl-3-hydroxyisoxazol-4-yl)- propanoic acid (AMPA) receptors” (J Med Chem, 2000) one finds EC50 data, which are given here for 29 compounds.

The target of the assay is Glutamate receptor 4 (Homo sapiens, UniProt P48058). The assay is described as follows: Tested for potentiation towards human iGluR4 receptor expressed in HEK293 cells. Type of assay: functional, cell-based. A digest of the protocol: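 Human GluR4 flip, stably homomerically expressed in HEK-293 cells. Cells loaded 60 min with 20 µM Fluo3-AM in HEPES buffer (138 mM NaCl, 5 mM CaCl2, 10 mM glucose, pH 7.1-7.3), then washed. Calcium-influx fluorescence read after 100 µM L-glutamate with compound at various concentrations. Responses expressed as % of 100 µM cyclothiazide; EC50 ± SEM calculated.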
Glutamate receptor 4, sequence (P48058 whole entry): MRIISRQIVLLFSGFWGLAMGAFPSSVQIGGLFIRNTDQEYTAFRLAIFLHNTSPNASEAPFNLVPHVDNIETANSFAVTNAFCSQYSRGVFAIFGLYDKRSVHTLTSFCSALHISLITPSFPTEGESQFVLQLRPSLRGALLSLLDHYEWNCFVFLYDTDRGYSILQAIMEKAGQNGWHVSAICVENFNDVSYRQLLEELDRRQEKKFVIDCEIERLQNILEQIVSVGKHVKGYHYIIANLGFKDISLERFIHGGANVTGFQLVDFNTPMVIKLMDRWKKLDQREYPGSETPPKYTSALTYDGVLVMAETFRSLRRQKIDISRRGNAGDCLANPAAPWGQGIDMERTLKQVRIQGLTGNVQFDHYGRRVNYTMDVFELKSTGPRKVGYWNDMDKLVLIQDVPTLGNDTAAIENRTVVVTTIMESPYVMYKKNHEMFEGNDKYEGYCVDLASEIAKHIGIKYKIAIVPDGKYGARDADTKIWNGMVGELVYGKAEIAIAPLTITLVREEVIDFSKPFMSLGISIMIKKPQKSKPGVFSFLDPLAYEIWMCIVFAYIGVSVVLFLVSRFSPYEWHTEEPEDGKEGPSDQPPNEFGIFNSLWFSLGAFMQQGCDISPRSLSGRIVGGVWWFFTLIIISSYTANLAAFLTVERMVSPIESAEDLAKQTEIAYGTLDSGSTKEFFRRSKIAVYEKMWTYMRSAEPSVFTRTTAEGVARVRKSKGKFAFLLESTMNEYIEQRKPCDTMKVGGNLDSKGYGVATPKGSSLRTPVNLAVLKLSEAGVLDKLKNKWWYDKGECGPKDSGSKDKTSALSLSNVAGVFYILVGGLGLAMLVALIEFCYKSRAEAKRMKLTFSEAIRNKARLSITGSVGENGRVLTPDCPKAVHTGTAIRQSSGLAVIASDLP
For orientation: pEC50 means −log10 of the EC50, conventionally taken in molar units. On to `CCS(=O)(=O)NCC(C)c1ccc(-c2ccccc2F)cc1` (centres undefined), for which the pEC50 was 5.27.

On to `CC(CNS(=O)(=O)C(C)C)c1ccc(-c2ccccc2)cc1` (centres undefined), for which the pEC50 was 6.00.

As to `CCCS(=O)(=O)NCC(C)c1ccc(-c2ccccc2F)cc1` (centres undefined), the pEC50 was 4.62. On to `CCCC(CNS(=O)(=O)C(C)C)c1ccc(C(C)(C)C)cc1` (centres undefined), for which the pEC50 was 4.55. For `CCCCS(=O)(=O)NCC(C)c1ccc(-c2ccccc2F)cc1` (centres undefined) the value was less than 4.00; for `CC(C)S(=O)(=O)NCCc1ccc(C(C)(C)C)cc1`, 4.89; for `CC(C)S(=O)(=O)NCC(Cc1ccccc1)c1ccc(C(C)(C)C)cc1` (centres undefined), less than 4.00.

For `CC(C)S(=O)(=O)NCCc1ccc(-c2ccccc2F)cc1`, the pEC50 is 5.14. For `CC(CNS(=O)(=O)N(C)C)c1ccc(-c2ccccc2F)cc1` (centres undefined) the value was 5.40; for `CC(CNS(=O)(=O)C(C)C)c1ccc(-c2ccc(C(=O)O)cc2)cc1` (centres undefined), 5.85. For `CC(CNS(=O)(=O)C(C)C)c1ccc(C(C)(C)C)cc1` (centres undefined) the value was 5.92. For `CC(C)S(=O)(=O)NCC(CCc1ccccc1)c1ccc(C(C)(C)C)cc1` (centres undefined) the value was less than 4.00; for `CC(CNS(=O)(=O)C(C)C)c1ccc(-c2ccc(C(F)(F)F)cc2)cc1` (centres undefined), less than 5.52; for `CC(CNS(=O)(=O)c1ccccc1)c1ccc(-c2ccccc2F)cc1` (centres undefined), 4.20. With `CC(CNS(=O)(=O)C(C)C)c1ccc(-c2ccc(C#N)cc2)cc1` (centres undefined), the pEC50 was 6.54. For `Cc1ccc(-c2ccc(C(C)CNS(=O)(=O)C(C)C)cc2)cc1` (centres undefined) the value was 6.57.

Consider `CC(CNS(C)(=O)=O)c1ccc(-c2ccccc2F)cc1` (centres undefined), for which the pEC50 is 4.71.

As for `CC(CNS(=O)(=O)C(C)C)c1ccc(-c2ccsc2)cc1` (centres undefined), the pEC50 is 6.18.

As for `CC(CNS(=O)(=O)C(C)C)c1ccc(-c2ccc(C=O)cc2)cc1` (centres undefined), the pEC50 is 6.60. For `CCC(CNS(=O)(=O)C(C)C)c1ccc(C(C)(C)C)cc1` (centres undefined) the value was 5.70. With `O=C(c1ccc2nccnc2c1)N1CCCCC1` [CX516], the pEC50 was less than 3.00. For `CC(CNS(=O)(=O)C(C)C)c1ccc(-c2ccc(Cl)cc2)cc1` (centres undefined) the value was less than 5.52; for `NS(=O)(=O)c1cc2c(cc1Cl)NC(C1CC3C=CC1C3)NS2(=O)=O` (centres undefined) [CYCLOTHIAZIDE], 5.42; for `CC(CNS(=O)(=O)C(C)C)c1ccc(-c2ccccc2F)cc1` (centres undefined), 5.36.

Take `CC(CN)c1ccc(-c2ccccc2F)cc1` (centres undefined): the pEC50 is less than 4.00. For `CC(CNS(=O)(=O)C(F)(F)F)c1ccc(-c2ccccc2F)cc1` (centres undefined) the value was 4.48; for `CC(CNS(=O)(=O)Cc1ccccc1)c1ccc(-c2ccccc2F)cc1` (centres undefined), less than 4.00. For `CC(CNS(=O)(=O)C(C)C)c1ccc(-c2ccc(N)cc2)cc1` (centres undefined) the value was 6.89; for `CC(CNS(C)(=O)=O)c1ccc(-c2ccsc2)cc1` (centres undefined), 5.35.
